Screening data from PubChem BioAssay.
S100A4 MyoIIA: blocks human S100A4 binding to myosin IIA peptide; S100A4/TAMRA-MyoIIA peptide fluorescence polarization; inhibition, % at 10.7 µM; hit rate 0.14% among 360,000;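 active means mean inhibition of at least 70% across replicates, with every replicate also reaching that level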
Target sequence (P26447 whole entry, looked up): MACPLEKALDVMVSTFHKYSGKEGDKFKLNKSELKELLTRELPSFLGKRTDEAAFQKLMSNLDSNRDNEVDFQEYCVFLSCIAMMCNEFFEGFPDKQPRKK
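Material: S100A4 monomer protein | Medium: HEPES pH 7.2 with CaCl2, KCl, NaCl, DTT, Triton | Reagent: Labelled myosin peptide probe, 5 nM | Doses: One dose per compound | Times: 5 min incubation before reading | Benchmarks: Neutral control DMSO, positive control TFP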
PGC1a acetyl inh: modulators of PGC1a acetylation. U2OS PGC1a acetylation, AlphaScreen anti-acetyl-lysine; with virally co-expressed GCN5 acetyltransferase. inhibition, % at 15.6 µM. hit rate 0.17% among 350,000. AID 651687;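 active means every replicate shows inhibition of at least 40%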;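 further: 0% = neutral control wells and 100% = positive control wells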
CASP6 VEID inh: inhibitors of human caspase-6 | inhibition, % at 12.5 µM | hit rate 0.53% among 350,000 | P55212 | AID 686996 | purified caspase-6, Z-VEID-R110 cleavage fluorescence;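 active means mean inhibition across replicates at least about 35%, with every replicate also reaching that limit, limit read from the data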;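 further: 0% = median of neutral control wells and 100% = no fluorescence left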
Target sequence (P55212 24-179 limits assumed): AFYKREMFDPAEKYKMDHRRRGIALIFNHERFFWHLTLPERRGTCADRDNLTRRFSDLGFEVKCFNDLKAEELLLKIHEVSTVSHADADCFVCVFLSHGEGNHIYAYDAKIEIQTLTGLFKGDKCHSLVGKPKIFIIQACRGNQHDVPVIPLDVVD
Target sequence (P55212 194-293 limits assumed): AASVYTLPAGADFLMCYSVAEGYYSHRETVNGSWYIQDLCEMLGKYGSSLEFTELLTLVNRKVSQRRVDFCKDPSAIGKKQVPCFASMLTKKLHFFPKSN
ERAP1 inh: inhibitors of human ERAP1 aminopeptidase | Q9NZ08 | recombinant ERAP1, Leu-AMC fluorescence, 60 min | inhibition, % at 10.7 µM | hit rate 0.15% among 340,000 | AID 652197;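 active means mean replicate inhibition of at least 30%, or all replicates individually reaching that 30% level; inactive means mean below 30% and not every replicate reaching it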;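 further: 0% = neutral control wells and 100% = L-leucinethiol positive control wells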
Ecoli rRNA inh: inhibits bacterial ribosomal RNA function over humanized ribosomes. hit rate 1.6% among 350,000. AID 720706. E. coli WT GFP vs humanized-ribosome RFP mutants, fluorescence, 24 h; active compounds read low; DMSO median 0, no signal -100. GFP signal change (wild-type ribosome), % (concentration not given with the values);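 active means significant combined selectivity score with lowered wild-type GFP, culture density cut under 30%, mutant RFP and density less affected; inactive means any of these conditions unmet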
ARNT TACC3 PPI: disruptors of human ARNT/TACC3 interaction; AlphaScreen His-ARNT PAS-B/GST-TACC3 binding, luminescence; TACC3 fragment carries E629A point mutation; hit rate 0.66% among 390,000; AID 623870; inhibition, % at 9.99 µM;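 active means mean inhibition of replicates at least 50% and at least half of replicates each reaching 50%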;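 further: 0% = complete ARNT plus TACC3 wells and 100% = ARNT alone without TACC3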
Numbers without * were called inactive; / = no result shown. The list is not random: actives were taken first. Their share in the collection is about 2.4%.

SMILES	S100A4 MyoIIA	PGC1a acetyl inh	CASP6 VEID inh	ERAP1 inh	Ecoli rRNA inh	ARNT TACC3 PPI
COc1ccc(C(=O)N/N=C(\C)c2ccccn2)cc1OC	-3.2	/	12.4	3.6	-6.3	67.0*
O=C(CSc1nc2ccccc2[nH]1)c1ccc2c(c1)OCO2	/	-0.7	/	/	/	1.2
CC(C)C(=O)Nc1ccc2c(c1)C(=O)N(C)[C@@H]1CC[C@@H](CC(=O)NCc3ccc(F)cc3)O[C@@H]1CO2	4.7	-4.5	-2.2	4.3	-2.2	-11.0
N#Cc1c(NC(=O)c2ccc([N+](=O)[O-])o2)sc2c1CCC2	-2.1	/	59.1*	4.5	7.0	/
O=C(Nc1ccc2c(c1)[C@@H]1C[C@H](CC(=O)N3CCc4ccccc4C3)O[C@H](CO)[C@@H]1O2)c1ccc2c(c1)OCO2	-14.0	-0.4	2.6	0.8	-5.0	47.6*
CCCC(=O)NC(c1ccco1)c1cc(Cl)c2cccnc2c1O (stereo not drawn)	/	11.8	/	/	/	1.2
CCC(=O)Nc1nc2ccc(NC(=O)c3cc(OC)c(OC)c(OC)c3)cc2s1	5.4	-9.2	1.2	3.4	-36.3*	-0.6
Cc1c2c(n3c(nc4ccccc43)c1C#N)N(CCCN(C)C)CC2	-8.7	5.5	0.6	70.7*	-7.2	5.8
O=C(Nc1ccc(N2CCOCC2)c(S(=O)(=O)Nc2cc(Cl)ccc2Cl)c1)c1cccnc1	-8.3	-0.3	1.8	/	-35.0*	2.8
CC[n+]1c(/C=C/C=C/N(C(C)=O)c2ccccc2)sc2cc(OC)ccc21	199.4*	/	-5.2	11.7	29.1	/
O=C(CCN1CCN(c2ccccc2)CC1)N/N=C/c1ccc(O)c(O)c1O	1.9	/	65.3*	1.2	-2.6	/
CC(=O)c1ccc(NC(=S)NCCCn2ccnc2)cc1	0.1	-1.9	-6.6	-3.6	-1.2	3.9
NC(=S)NN=C1CCC(C2CCCCC2)CC1 (stereo not drawn)	0.9	9.8	-0.4	-0.5	-45.2*	7.1
CCOC(=O)CCSc1nc(N2CCOCC2)c2c(c1C#N)CC(C)(C)OC2	-8.0	/	-2.3	2.9	6.4	/
N#Cc1cccc(-c2ccc3c(c2)[C@@H]2[C@@H](CCN2C(=O)c2ccccc2F)[C@H](CO)N3)c1	3.7	-0.1	-2.3	-0.5	-23.3	4.2
CCc1nnc(NS(=O)(=O)c2ccc(NC(=S)NC(=O)/C=C/c3ccc(OC)cc3)cc2)s1	/	/	/	/	/	-7.4
COC(=O)C(C(C)=O)C1=C/C(=N\S(=O)(=O)c2ccc(C)cc2)c2ccccc2C1=O (stereo not drawn)	/	6.2	/	/	/	9.7
COc1cccc(/C=N/NC(=S)NCCc2ccccc2)c1	-2.3	0.7	35.1*	2.3	-10.4	2.0
CCOC(=O)[C@]12CCCC=C1N(Cc1ccccc1)C(=O)[C@H](CC(=O)NCCc1ccccc1OC)C2	-1.2	/	-3.2	/	-20.9*	/
O=C(NCc1ccccn1)c1c(Cl)cccc1Cl	/	-1.7	/	/	/	-1.6
COc1cc(/C=C(\C(=O)O)c2ccc(S(=O)(=O)N3CCCC3)s2)ccc1OCCC(C)C	-19.7	-5.2	44.6*	8.0	-11.4	0.7
O=C(NC(=C(Cl)Cl)S(=O)(=O)c1ccc(Cl)cc1)c1ccccc1	-1.0	-51.4	39.4*	/	-12.3	-1.7
Cc1ccc(C(=O)Sc2cccccc2=O)cc1	-1.3	/	16.3	-3.0	-7.3	56.9*
CC(C)(C)c1ccccc1OCCCCCn1ccnc1	6.1	-23.9	2.4	4.6	-54.8*	-21.5
C[C@H](NC(=O)C[C@@H]1C[C@@H]2c3cc(NC(=O)Nc4ccc(C(F)(F)F)cc4)ccc3O[C@@H]2[C@@H](CO)O1)c1ccccc1	85.4*	7.7	0.0	0.5	-3.5	11.4
SMILES	S100A4 MyoIIA	PGC1a acetyl inh	CASP6 VEID inh	ERAP1 inh	Ecoli rRNA inh	ARNT TACC3 PPI
O=C(O)C[C@@H]1CC[C@@H](NC(=O)CCN2CCCCC2)[C@@H](CO)O1	-2.7	7.4	1.6	-3.3	0.3	/
O=C(/C=C/c1ccco1)NCc1ccc(F)cc1	-3.1	-8.8	2.9	-7.2	-4.6	-0.1
CN1C(=O)[C@@](O)(c2cn(C)c3ccccc23)c2cc(Br)ccc21	-2.7	/	2.3	/	-23.2*	/
O=C1/C(=C/c2ccc(N3CCOCC3)o2)SC(=Nc2ccccc2)N1CCc1c[nH]c2ccccc12	/	61.7*	/	/	/	7.5
CO[C@H]1CN(C)C(=O)c2ccc(NC(=O)c3cccc(F)c3)cc2OC[C@H](C)N(C)C[C@H]1C	-68.8	3.7	/	/	-2.3	/
COc1cc(/C=C(/C#N)C(=O)Nc2ccccc2)ccc1OCc1ccc(C(=O)O)cc1	7.1	3.0	37.4*	6.3	0.1	7.9
N#CC1=C(SCC(=O)Nc2nccs2)NC(=O)CC1c1ccccc1 (stereo not drawn)	-2.2	7.8	-0.1	0.3	-28.1*	4.4
Oc1c(CN2CCOCC2)ccc2ccccc12	-2.2	5.2	5.8	-2.9	11.1	-2.0
CCCNC(=O)Nc1ccc2c(c1)C(=O)N(C)C[C@H](OC)[C@H](C)CN(CC1CCCC1)[C@@H](C)CO2	/	43.9*	/	/	1.0	/
COc1ccccc1/C=C/C=N/NC(=O)CCn1cnc2ccccc21	-2.4	-6.3	2.1	2.6	-35.3*	10.4
C/C=C/c1ccc([C@@H]2[C@H](CO)N3C(=O)CN(Cc4ccc(C(=O)OC)cc4)C[C@@H]23)cc1	8.1	3.8	-2.6	1.6	-4.2	/
S=C(NN=C1CCCCCC1)Nc1ccc(Cl)cc1	-3.7	5.0	/	-8.6	-5.9	4.2
O=C(C[C@H]1CC[C@H]2[C@@H](COC[C@H](O)CN2S(=O)(=O)c2ccccc2)O1)NCc1ccc(-c2ccccc2)cc1	-6.3	-3.5	-11.0	-0.2	-8.7	18.7
Cc1nc(C(F)(F)F)c(C(=O)N/N=C(\N)c2ccccn2)s1	0.7	-0.7	-0.6	-4.1	9.7	62.3*
COc1ccc(C(CC(=O)Nc2ccc(C)cn2)N2Cc3ccccc3C2=O)cc1 (stereo not drawn)	0.2	-28.4	9.0	0.4	-8.1	34.6*
CN(c1cccc(NS(=O)(=O)c2cccs2)c1)S(C)(=O)=O	/	50.7*	/	/	/	-2.1
COC(=O)C[C@H]1CC[C@H]2[C@@H](COc3ccc(NS(=O)(=O)c4ccccc4Cl)cc3C(=O)N2C)O1	-12.1	0.9	2.1	0.3	1.7	/
COc1ccc(S(=O)(=O)N(C)C[C@@H]2OCCCC[C@H](C)Oc3ccc(NC(=O)CCC(F)(F)F)cc3C(=O)N([C@@H](C)CO)C[C@@H]2C)cc1	-3.2	-27.0	-2.9	-3.3	-1.3	-4.2
COc1ccc(CCNC(=O)CSc2nn3c(=O)c(C)nnc3s2)cc1OC	-4.8	/	-2.8	-5.5	7.9	17.4
CN1CCN(CC#CCn2c3ccccc3c3ccccc32)CC1	0.5	-13.8	-8.1	-2.0	-33.6*	4.8
CC(=O)OCCCCCCCCCCC[N+]1(C)CCCCC1	-1.7	/	-15.4	88.0*	2.7	-0.6
CC(C)c1cn(CC[C@H]2CC[C@H](NC(=O)C3CCOCC3)[C@H](CO)O2)nn1	5.3	-6.6	6.9	2.2	0.8	/
COc1ccc(Cn2nnnc2CN2CCC(O)(c3ccc(F)cc3)CC2)cc1	-3.6	-7.0	-0.9	4.2	-16.8	2.0
